Assay results from different studies.
Compare with care: the assays were run in different laboratories.
Cell line: NCI-H522
Observed: cell growth or viability

COc1cc(-c2ccc(-c3ccc(C(=N)N)nc3)s2)cc(OC)c1OC — GI50 (SRB): 1800 nM
c1ccc2cc(Cn3cc[n+](Cc4ccc5ccccc5c4)c3)ccc2c1 — TGI (SRB): 3110 nM
COc1cccc(Oc2ccccc2NC(=O)CNC(=O)c2cccc3ccccc23)c1 — GI50 (SRB; 48 h): 178 nM
COc1ccc(C(=O)/C=C/c2cccc(Cl)c2Cl)cc1S(N)(=O)=O — inhibition (SRB; 10 µM): 156%
Cc1cc(C)n(C(=S)[S][Au][PH](CCCCCC[PH]([Au][S]C(=S)n2nc(C)cc2C)(c2ccccc2)c2ccccc2)(c2ccccc2)c2ccccc2)n1 — GI50 (SRB): 1240 nM
Cc1n(Cc2ccc3ccccc3n2)cc[n+]1Cc1ccc2ccccc2c1 — TGI (SRB): 1460 nM
COc1ccccc1/C=C/C(=O)c1ccc(OC)c(S(N)(=O)=O)c1 — inhibition (SRB; 10 µM): 110%
CCCc1n(Cc2ccc3ccccc3n2)cc[n+]1Cc1ccc2ccccc2c1 — TGI (SRB): 1130 nM
COc1ccc(C(=O)/C=C/c2cccc3ccccc23)cc1S(N)(=O)=O — GI50 (SRB; 48 h): 1600 nM
c1ccc(-c2n(Cc3ccc4ccccc4c3)cc[n+]2Cc2ccc3ccccc3c2)cc1 — TGI (SRB): 2580 nM
O=C1Nc2ccccc2C1=NNc1nnc2n1N=C(c1ccccc1)CS2 — inhibition (SRB; 10 µM): 57%
COc1ccc(C(=O)/C=C/c2cccnc2)cc1S(N)(=O)=O — inhibition (SRB; 10 µM): 168%
O=C1NC(=NCc2cccs2)S/C1=C\c1ccc2ncccc2c1 — IC50: > 10000 nM
COc1ccc(C2=Nn3c(NN=C4C(=O)Nc5ccc(OC)cc54)nnc3SC2)cc1 — inhibition (SRB; 10 µM): 25%
